Reference: ChEMBL document CHEMBL4043093, “2-Oxo-3, 4-dihydropyrimido[4, 5-d]pyrimidinyl derivatives as new irreversible pan fibroblast growth factor receptor (FGFR) inhibitors” (Eur J Med Chem, 2017)

Assays:
[1] = target: VEGFR2 (vascular endothelial growth factor receptor 2) (Homo sapiens, UniProt P35968); assay: Inhibition of wild-type human partial length VEGFR2 (R787 to P1253 residues) expressed in HEK293 cells assessed as residual activity at 1000 nM after 30 mins by Kinomescan method relative to control; type: cell-based; settings: read-out: Activity
[2] = system: Hepatocyte growth factor receptor (Homo sapiens), P08581 [M1250T]; assay: Inhibition of human partial length MET M1250T mutant (D1010 to S1367 residues) expressed in Escherichia coli BL21 assessed as residual activity at 1000 nM after 30 mins by Kinomescan method relative to control
Summary of the method: (§1)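 KINOMEscan binding panel of 456 kinases, with the test compound at a single concentration of 1 µM. Read-out is Percent Control.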

[3] = system: Tyrosine-protein kinase ABL1 (Homo sapiens), P00519 [H396P]; assay: Inhibition of human non-phosphorylated ABL1 H396P mutant (S229 to K512 residues) expressed in HEK293 cells assessed as residual activity at 1000 nM after 30 mins by Kinomescan method relative to control; type: cell-based; summary of the method: as §1
[4] = target: Ephrin type-A receptor 3 (Homo sapiens) (UniProt P29320); assay: Inhibition of wild-type human partial length EPHA3 (D604 to K889 residues) expressed in Escherichia coli BL21 assessed as residual activity at 1000 nM after 30 mins by Kinomescan method relative to control
Chain of Ephrin type-A receptor 3 (Homo sapiens) (P29320 whole entry, the tested form may be a part): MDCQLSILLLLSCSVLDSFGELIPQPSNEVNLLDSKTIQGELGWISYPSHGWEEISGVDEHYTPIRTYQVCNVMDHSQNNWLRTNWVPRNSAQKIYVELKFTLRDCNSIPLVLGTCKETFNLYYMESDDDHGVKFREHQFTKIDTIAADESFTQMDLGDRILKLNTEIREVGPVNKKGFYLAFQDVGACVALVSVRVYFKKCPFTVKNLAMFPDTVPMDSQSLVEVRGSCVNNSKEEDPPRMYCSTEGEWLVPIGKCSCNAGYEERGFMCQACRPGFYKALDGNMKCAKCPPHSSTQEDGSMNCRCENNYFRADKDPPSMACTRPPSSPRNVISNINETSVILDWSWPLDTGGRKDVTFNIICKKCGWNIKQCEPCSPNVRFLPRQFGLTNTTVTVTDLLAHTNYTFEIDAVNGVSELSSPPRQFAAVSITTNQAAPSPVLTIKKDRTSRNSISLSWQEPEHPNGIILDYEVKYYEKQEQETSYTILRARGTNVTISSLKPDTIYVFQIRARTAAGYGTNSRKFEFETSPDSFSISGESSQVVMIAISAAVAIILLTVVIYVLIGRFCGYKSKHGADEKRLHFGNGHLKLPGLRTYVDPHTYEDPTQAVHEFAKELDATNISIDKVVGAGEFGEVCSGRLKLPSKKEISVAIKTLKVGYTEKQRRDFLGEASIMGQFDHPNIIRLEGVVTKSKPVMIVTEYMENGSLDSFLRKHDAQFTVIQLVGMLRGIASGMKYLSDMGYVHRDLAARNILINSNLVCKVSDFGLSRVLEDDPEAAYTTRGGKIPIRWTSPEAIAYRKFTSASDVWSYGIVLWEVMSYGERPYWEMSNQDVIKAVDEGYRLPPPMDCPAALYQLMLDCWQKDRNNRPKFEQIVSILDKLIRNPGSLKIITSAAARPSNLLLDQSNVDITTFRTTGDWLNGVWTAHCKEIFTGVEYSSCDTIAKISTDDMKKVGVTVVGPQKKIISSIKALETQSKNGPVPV

[5] = target: TGF-beta receptor type-2 (Homo sapiens) (UniProt P37173); assay: Inhibition of wild-type human partial length TGFBR2 (I218 to K567 residues) expressed in Escherichia coli BL21 assessed as residual activity at 1000 nM after 30 mins by Kinomescan method relative to control
Chain of TGF-beta receptor type-2 (Homo sapiens) (P37173 whole entry, the tested form may be a part): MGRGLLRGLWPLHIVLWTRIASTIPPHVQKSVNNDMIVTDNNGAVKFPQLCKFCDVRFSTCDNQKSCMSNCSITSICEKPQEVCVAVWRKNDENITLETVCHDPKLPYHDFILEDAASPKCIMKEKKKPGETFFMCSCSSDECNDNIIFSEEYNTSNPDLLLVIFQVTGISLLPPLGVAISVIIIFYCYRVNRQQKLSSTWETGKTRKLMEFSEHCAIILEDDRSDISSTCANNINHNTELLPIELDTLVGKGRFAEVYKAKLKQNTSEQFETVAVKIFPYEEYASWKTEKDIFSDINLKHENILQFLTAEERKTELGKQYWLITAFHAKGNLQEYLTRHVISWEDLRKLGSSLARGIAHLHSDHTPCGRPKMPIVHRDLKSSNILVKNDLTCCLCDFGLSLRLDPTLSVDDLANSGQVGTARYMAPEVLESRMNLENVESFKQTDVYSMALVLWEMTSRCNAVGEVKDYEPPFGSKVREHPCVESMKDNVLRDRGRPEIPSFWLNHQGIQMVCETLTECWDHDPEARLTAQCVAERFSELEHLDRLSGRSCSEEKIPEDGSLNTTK

[6] = target: Ribosomal protein S6 kinase beta-1 (Homo sapiens) (UniProt P23443); assay: Inhibition of wild-type human partial length S6K1 (M1 to S421 residues) expressed in HEK293 cells assessed as residual activity at 1000 nM after 30 mins by Kinomescan method relative to control; type: cell-based
[7] = system: Epidermal growth factor receptor (Homo sapiens), P00533 [L858R,T790M]; assay: Inhibition of human partial length EGFR L858R/T790M double mutant (R669 to V1011 residues) expressed in HEK293 cells assessed as residual activity at 1000 nM after 30 mins by Kinomescan method relative to control; type: cell-based; summary of the method: as §1
[8] = target: Serine/threonine-protein kinase 32A (Homo sapiens) (UniProt Q8WU08); assay: Inhibition of wild-type human full length YANK1 (M1 to L396 residues) expressed in HEK293 cells assessed as residual activity at 1000 nM after 30 mins by Kinomescan method relative to control; type: cell-based
Chain of Serine/threonine-protein kinase 32A (Homo sapiens) (Q8WU08 whole entry, the tested form may be a part): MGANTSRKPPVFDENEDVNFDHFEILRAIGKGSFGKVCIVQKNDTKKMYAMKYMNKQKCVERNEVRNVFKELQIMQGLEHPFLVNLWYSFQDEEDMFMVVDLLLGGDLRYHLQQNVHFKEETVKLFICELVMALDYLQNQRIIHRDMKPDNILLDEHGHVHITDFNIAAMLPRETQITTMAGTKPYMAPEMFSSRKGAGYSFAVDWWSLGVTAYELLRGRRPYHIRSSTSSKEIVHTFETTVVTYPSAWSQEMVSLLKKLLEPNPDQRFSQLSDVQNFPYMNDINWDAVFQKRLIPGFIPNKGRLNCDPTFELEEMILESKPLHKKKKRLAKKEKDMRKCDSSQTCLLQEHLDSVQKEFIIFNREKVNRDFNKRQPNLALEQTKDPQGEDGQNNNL

[9] = target: Serine/threonine-protein kinase Nek10 (Homo sapiens) (UniProt Q6ZWH5); assay: Inhibition of wild-type human partial length NEK10 (L488 to R809 residues) expressed in HEK293 cells assessed as residual activity at 1000 nM after 30 mins by Kinomescan method relative to control; type: cell-based
[10] = target: Serine/threonine-protein kinase VRK2 (Homo sapiens) (UniProt Q86Y07); assay: Inhibition of wild-type human partial length VRK2 (M1 to T336 residues) expressed in HEK293 cells assessed as residual activity at 1000 nM after 30 mins by Kinomescan method relative to control; type: cell-based
Chain of Serine/threonine-protein kinase VRK2 (Homo sapiens) (Q86Y07 whole entry, the tested form may be a part): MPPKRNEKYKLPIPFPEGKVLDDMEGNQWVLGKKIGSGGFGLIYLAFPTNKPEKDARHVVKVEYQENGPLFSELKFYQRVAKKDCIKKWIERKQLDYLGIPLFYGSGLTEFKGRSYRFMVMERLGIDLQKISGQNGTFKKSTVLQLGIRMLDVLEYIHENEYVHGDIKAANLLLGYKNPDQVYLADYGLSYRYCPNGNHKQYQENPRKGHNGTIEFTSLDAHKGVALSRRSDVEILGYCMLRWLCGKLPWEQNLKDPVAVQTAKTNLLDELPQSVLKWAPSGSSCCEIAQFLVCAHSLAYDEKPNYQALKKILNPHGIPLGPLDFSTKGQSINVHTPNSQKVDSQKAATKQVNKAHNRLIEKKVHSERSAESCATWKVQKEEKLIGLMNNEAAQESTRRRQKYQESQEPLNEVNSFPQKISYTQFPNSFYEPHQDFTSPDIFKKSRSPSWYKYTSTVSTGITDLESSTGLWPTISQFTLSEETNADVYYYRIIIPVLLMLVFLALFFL

[11] = system: Epidermal growth factor receptor (Homo sapiens), P00533 [L858R]; assay: Inhibition of human partial length EGFR L858R mutant (R669 to V1011 residues) expressed in Escherichia coli BL21 assessed as residual activity at 1000 nM after 30 mins by Kinomescan method relative to control; summary of the method: as §1
[12] = target: Serine/threonine-protein kinase TBK1 (Homo sapiens) (UniProt Q9UHD2); assay: Inhibition of wild-type human full length TBK1 (M1 to L729 residues) expressed in HEK293 cells assessed as residual activity at 1000 nM after 30 mins by Kinomescan method relative to control; type: cell-based
Chain of Serine/threonine-protein kinase TBK1 (Homo sapiens) (Q9UHD2 whole entry, the tested form may be a part): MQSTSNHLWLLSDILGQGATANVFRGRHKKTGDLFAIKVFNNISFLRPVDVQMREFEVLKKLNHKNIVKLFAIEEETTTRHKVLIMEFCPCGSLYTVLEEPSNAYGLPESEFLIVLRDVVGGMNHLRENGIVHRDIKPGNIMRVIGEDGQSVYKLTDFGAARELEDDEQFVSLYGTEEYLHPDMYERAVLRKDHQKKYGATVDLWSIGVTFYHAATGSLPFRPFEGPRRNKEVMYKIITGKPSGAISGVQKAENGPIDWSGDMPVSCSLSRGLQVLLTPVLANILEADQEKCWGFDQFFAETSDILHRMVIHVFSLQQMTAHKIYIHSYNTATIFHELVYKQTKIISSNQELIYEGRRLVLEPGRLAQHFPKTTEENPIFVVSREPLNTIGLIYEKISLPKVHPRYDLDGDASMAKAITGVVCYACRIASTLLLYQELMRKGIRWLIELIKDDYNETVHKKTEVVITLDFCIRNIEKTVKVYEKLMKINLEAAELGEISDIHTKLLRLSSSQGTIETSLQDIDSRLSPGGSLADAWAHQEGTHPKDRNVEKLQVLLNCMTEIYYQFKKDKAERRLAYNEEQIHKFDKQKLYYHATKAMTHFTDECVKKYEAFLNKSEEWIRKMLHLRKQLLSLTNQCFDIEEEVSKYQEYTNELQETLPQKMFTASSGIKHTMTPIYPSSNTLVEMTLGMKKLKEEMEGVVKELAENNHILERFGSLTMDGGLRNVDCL

[13] = target: Tyrosine-protein kinase Tec (Homo sapiens) (UniProt P42680); assay: Inhibition of wild-type human partial length TEC (L341 to D620 residues) expressed in Escherichia coli BL21 assessed as residual activity at 1000 nM after 30 mins by Kinomescan method relative to control
Chain of Tyrosine-protein kinase Tec (Homo sapiens) (P42680 whole entry, the tested form may be a part): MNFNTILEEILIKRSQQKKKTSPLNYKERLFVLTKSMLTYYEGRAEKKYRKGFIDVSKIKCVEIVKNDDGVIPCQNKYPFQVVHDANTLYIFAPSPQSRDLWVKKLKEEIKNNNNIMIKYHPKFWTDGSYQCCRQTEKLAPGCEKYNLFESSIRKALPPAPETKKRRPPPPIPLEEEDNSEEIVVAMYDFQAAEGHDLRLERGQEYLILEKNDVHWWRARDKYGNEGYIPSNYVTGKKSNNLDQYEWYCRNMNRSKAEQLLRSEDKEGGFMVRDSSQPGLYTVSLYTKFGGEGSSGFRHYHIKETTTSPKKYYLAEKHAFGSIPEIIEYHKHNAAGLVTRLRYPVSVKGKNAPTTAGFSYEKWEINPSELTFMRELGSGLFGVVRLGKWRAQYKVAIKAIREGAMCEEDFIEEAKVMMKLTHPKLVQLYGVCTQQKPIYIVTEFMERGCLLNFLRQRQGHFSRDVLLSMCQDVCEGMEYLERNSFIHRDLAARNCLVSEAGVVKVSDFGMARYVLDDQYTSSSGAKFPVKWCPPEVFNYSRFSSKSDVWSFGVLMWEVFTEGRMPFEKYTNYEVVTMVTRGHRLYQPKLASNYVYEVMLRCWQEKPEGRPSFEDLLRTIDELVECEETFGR

[14] = target: Calcium/calmodulin-dependent protein kinase type II subunit delta (Homo sapiens) (UniProt Q13557); assay: Inhibition of wild-type human partial length CAMK2D (M1 to E329 residues) expressed in Escherichia coli BL21 assessed as residual activity at 1000 nM after 30 mins by Kinomescan method relative to control
Chain of Calcium/calmodulin-dependent protein kinase type II subunit delta (Homo sapiens) (Q13557 whole entry, the tested form may be a part): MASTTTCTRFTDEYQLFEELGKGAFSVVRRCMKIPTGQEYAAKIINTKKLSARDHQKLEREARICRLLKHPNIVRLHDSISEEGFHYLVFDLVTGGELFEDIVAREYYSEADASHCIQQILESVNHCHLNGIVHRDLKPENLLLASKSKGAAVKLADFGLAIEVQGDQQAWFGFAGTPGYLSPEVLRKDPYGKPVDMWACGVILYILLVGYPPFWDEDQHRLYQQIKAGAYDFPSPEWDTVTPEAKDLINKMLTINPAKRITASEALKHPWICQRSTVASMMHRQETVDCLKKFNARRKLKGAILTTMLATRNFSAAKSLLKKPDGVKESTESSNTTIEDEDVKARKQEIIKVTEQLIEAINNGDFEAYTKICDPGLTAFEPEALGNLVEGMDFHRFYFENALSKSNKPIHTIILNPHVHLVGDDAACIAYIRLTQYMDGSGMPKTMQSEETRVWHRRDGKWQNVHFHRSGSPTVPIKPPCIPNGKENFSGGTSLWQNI

[15] = target: Mitogen-activated protein kinase 1 (Homo sapiens) (UniProt P28482); assay: Inhibition of wild-type human full length ERK2 (M1 to S360 residues) expressed in Escherichia coli BL21 assessed as residual activity at 1000 nM after 30 mins by Kinomescan method relative to control
Chain of Mitogen-activated protein kinase 1 (Homo sapiens) (P28482 whole entry, the tested form may be a part): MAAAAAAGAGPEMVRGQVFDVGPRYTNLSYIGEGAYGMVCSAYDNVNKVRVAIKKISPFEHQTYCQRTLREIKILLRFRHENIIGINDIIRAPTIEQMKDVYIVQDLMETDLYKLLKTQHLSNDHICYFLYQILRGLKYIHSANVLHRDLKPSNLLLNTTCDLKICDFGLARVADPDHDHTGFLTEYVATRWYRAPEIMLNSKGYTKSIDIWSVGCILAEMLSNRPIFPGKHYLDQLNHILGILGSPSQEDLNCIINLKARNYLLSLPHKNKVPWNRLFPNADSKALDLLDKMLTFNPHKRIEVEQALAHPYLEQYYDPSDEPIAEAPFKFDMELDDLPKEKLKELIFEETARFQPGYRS
Summary of the method: (§2)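 Single-concentration screen at 1 µM across a 456-kinase KINOMEscan panel. The read-out is Percent Control for each kinase.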

[16] = target: Rhodopsin kinase GRK7 (Homo sapiens) (UniProt Q8WTQ7); assay: Inhibition of wild-type human full length GRK7 (M1 to L553 residues) expressed in HEK293 cells assessed as residual activity at 1000 nM after 30 mins by Kinomescan method relative to control; type: cell-based; summary of the method: as §2
[17] = system: Receptor-type tyrosine-protein kinase FLT3 (Homo sapiens), P36888 [D835Y]; assay: Inhibition of human partial length FLT3 D835Y mutant (Q580 to Y969 residues) expressed in Escherichia coli BL21 assessed as residual activity at 1000 nM after 30 mins by Kinomescan method relative to control; summary of the method: as §1
[18] = target: Testis-specific serine/threonine-protein kinase 3 (Homo sapiens) (UniProt Q96PN8); assay: Inhibition of wild-type human full length TSSK3 (M1 to T268 residues) expressed in HEK293 cells assessed as residual activity at 1000 nM after 30 mins by Kinomescan method relative to control; type: cell-based
Chain of Testis-specific serine/threonine-protein kinase 3 (Homo sapiens) (Q96PN8 whole entry, the tested form may be a part): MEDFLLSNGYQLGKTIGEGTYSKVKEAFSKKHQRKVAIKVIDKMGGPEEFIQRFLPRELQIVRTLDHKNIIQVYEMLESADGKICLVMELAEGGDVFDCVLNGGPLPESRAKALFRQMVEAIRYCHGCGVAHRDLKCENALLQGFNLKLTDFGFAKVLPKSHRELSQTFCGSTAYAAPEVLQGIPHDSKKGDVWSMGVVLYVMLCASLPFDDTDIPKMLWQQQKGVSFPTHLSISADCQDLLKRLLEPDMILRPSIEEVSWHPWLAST

[19] = target: Leukocyte tyrosine kinase receptor (Homo sapiens) (UniProt P29376); assay: Inhibition of wild-type human partial length LTK (P422 to S744 residues) expressed in Escherichia coli BL21 assessed as residual activity at 1000 nM after 30 mins by Kinomescan method relative to control
[20] = system: Mycobacterium tuberculosis; assay: Inhibition of wild-type Mycobacterium tuberculosis partial length PKNB (M1 to G279 residues) expressed in HEK293 cells assessed as residual activity at 1000 nM after 30 mins by Kinomescan method relative to control; type: cell-based
Summary of the method: (§3)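 Single-point screen at a fixed 1 µM, run within a 456-kinase DiscoveRx KINOMEscan panel. Each kinase's read-out is Percent Control, i.e. signal relative to a control without compound. Hits were scored by a Percent Control < 35 cut-off, and an S(35) selectivity score was calculated across the non-mutant kinases.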

[21] = target: Atypical kinase COQ8B, mitochondrial (Homo sapiens) (UniProt Q96D53); assay: Inhibition of wild-type human full length ADCK4 (M1 to S544 residues) expressed in Escherichia coli BL21 assessed as residual activity at 1000 nM after 30 mins by Kinomescan method relative to control; summary of the method: as §3

For `COc1cc(OC)c(Cl)c(N2Cc3cnc(Nc4ccc(F)cc4)nc3N(C3CCN(C(=O)/C=C/CN(C)C)CC3)C2=O)c1Cl`, the activity at 0.5 h, 1 µM [1] was 7.3%, the Activity [2] was 100% and the Activity [3] was 31%. The Activity [4] was 100%, the Activity [5] was 91% and the Activity [6] was 92%. For the same compound, the Activity [7] was 94%, the Activity [8] was 100% and the Activity [9] was 86%. It also gave an Activity [10] of 100%, an Activity [11] of 90% and an Activity [12] of 92%. It also gave an Activity [13] of 100%, an Activity [14] of 100% and an Activity [15] of 100%. It also gave an Activity [16] of 99%, an Activity [17] of 83% and an Activity [18] of 100%. For the same compound, the Activity [19] was 95%, the Activity [20] was 100% and the Activity [21] was 94%.
